Insulin prom up: insulin promoter activators in MIN6 cells, imaging, high-content screening, mouse beta cells; MIN6 insulin promoter-GFP reporter; active compounds read high; z-score at 5 µM; 190,000 tested, 0.3% active;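 active = z-score above 3 at 5 µM with at least 500 cells counted in the well; inconclusive = wells under 500 cells, flagged as cytotoxic or low count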
INS promoter inh: inhibitors of insulin promoter-driven GFP, primary screen, imaging, TRM-6 cells (human fetal islet line), eGFP reporter, cell count. reporter expression induced with tamoxifen. inhibition, % at 2 µM. 130,000 tested, 0.9% active;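 active = inhibition above the mean plus 3 SD, with well images judged a real hit on visual review, cut at about 60% in these data, passing the limit was not always enough; inconclusive = inhibition over the cutoff but images rejected on review; inactive = inhibition not above the cutoff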
NPY Y1 blocker: NPY-Y1 receptor antagonists, primary screen, cell-based; HEK293-CNG Y1 cells, membrane potential fluorescence; NPY at EC95, then isoproterenol; inhibition, % at 3.6 µM; 200,000 tested, 1% active; AID 1040, 2008;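 active = inhibition above the campaign mean inhibition of all tested compounds plus 3 SD, cut at about 20% in these data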
Target sequence (P25929 whole entry, looked up): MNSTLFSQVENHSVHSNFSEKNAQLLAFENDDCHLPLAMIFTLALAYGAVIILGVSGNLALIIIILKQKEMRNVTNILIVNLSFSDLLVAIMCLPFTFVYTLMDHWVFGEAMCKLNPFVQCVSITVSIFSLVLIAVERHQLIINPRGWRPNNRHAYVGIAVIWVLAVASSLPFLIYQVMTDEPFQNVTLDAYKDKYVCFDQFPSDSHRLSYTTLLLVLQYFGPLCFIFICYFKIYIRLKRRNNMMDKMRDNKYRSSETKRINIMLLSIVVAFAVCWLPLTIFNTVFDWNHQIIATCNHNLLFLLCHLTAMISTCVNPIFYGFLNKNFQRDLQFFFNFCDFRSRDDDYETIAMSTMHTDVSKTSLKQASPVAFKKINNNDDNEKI
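Test system – HEK293 Y1/CNG channel cell line · Also added – NPY agonist 25 nM, then isoproterenol 1 µM plus Ro 20-1724 25 µM · Compound dosing – one concentration, 3.6 µM, in 0.4% DMSO · Schedule – compound incubation 1 h at room temperature, readout 45 min post-stimulation · Technique – fluorescence, membrane potential probe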
NPY-Y2 PAM-ag: NPY-Y2 potentiators or agonists, primary screen, cell-based. Neuropeptide Y receptor type 2 (Homo sapiens), P49146. cells expressing NPY-Y2, potentiator/agonist read-out. activation, % at 3.6 µM. 220,000 tested, 0.45% active. AID 1359, 2008; in the data active = activation above about 27%;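 note: cells stimulated with NPY near EC25 plus isoproterenol at EC100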
Target sequence (P49146 whole entry, looked up): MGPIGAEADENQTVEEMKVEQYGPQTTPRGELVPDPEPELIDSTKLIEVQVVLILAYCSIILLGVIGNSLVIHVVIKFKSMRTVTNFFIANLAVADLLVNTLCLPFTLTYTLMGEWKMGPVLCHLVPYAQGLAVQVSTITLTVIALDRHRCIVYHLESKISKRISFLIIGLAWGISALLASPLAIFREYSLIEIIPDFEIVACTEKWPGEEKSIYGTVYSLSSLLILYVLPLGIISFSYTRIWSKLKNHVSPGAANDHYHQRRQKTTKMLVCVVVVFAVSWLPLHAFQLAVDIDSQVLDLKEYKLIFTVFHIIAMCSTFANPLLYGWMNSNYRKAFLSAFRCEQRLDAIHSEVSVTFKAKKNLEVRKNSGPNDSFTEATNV
NPY Y2 blocker: NPY-Y2 receptor antagonists, primary screen, cell-based; AID 793, 2007; Neuropeptide Y receptor type 2 (Homo sapiens), P49146; 140,000 tested, 0.99% active; inhibition, % at 2.7 µM; NPY-Y2 expressing cells, antagonist mode
NPY-Y1 PAM-ag: NPY-Y1 receptor potentiators or agonists, primary screen, cell-based | NPY-Y1 expressing cells, potentiator/agonist activation | 220,000 tested, 0.37% active | Neuropeptide Y receptor type 1 (Homo sapiens), P25929 | activation, % at 3.6 µM; in the data active = activation above about 33%, passing the limit was not always enough;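 note: cells stimulated with NPY at EC10 then isoproterenol at EC100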
NPY-Y1 ant conf: NPY-Y1 receptor antagonists, retest of hits, confirmation, HEK293-CNG cells, membrane potential fluorescence, triplicate. shares compounds with NPY Y1 blocker. cAMP; NPY challenge against isoproterenol-raised cAMP. inhibition, % at 3.6 µM. 1,200 tested, 21% active. AID 1254, 2008; in the data active = inhibition above about 20%
NPY-Y2 antag ct: NPY-Y2 receptor antagonists, selectivity check, confirmation, counter-screen for NPY-Y1 antagonist project, HEK293-CNG cells, membrane potential fluorescence, triplicate; shares compounds with NPY Y1 blocker; 1,200 tested, 28% active; antagonism; cells given NPY, then isoproterenol; inhibition, % at 3.6 µM; AID 1255, 2008
Of the large screens only hits and unclear results are named; the others gave an inactive call (follow-up assays come after a bar, where shown). An excerpt weighted towards active compounds, which were near 2.5% of everything screened. Cut-off read from the data, not from the text of the source, unless noted: active = inhibition above about 17%; inactive = the rest.

COC(=O)c1oc2ccc(Cl)cc2c1-n1cccc1	none
Cc1c(C)n(Cc2ccccc2)c2ccc(C(=O)OCCCN(C)C)cc12	NPY Y1 blocker 22 (no result: NPY Y2 blocker) | NPY-Y1 ant conf 29 | NPY-Y2 antag ct 37
Cc1cc(C)cc(NC(=O)NN2C(C)CCCC2C)c1 (configuration not stated)	none (no result: INS promoter inh, NPY Y2 blocker)
COc1cc2nc(SCc3ccc(Cl)cc3Cl)n(Cc3cccs3)c(=N)c2cc1OC	none (no result: Insulin prom up)
COc1ccc(-c2cc(C(F)(F)F)nc(N3CCN(C)CC3)n2)cc1	NPY Y1 blocker 25 | NPY-Y1 ant conf inactive | NPY-Y2 antag ct inactive
COc1ccc(Br)cc1/C=C/C(=O)Nc1ccc2ccccc2c1	none
Cc1ccc(S(=O)(=O)n2c([N+](=O)[O-])cnc2C)c(C)c1C	none
O=C(CSc1nnc(-c2cccs2)o1)c1cccs1	none
O=C(Cn1ccc(C(F)(F)F)n1)N=Nc1c(O)[nH]c2ccccc12	NPY Y1 blocker 38 (no result: INS promoter inh, NPY Y2 blocker) | NPY-Y1 ant conf 36 | NPY-Y2 antag ct 40
COc1ccc(S(=O)(=O)N2CCOCC2)cc1NC(=O)CN1CCCC1	none (no result: NPY Y2 blocker)
CS(=O)(=O)N(CC(=O)N/N=C/c1ccc(OCC(=O)N2CCOCC2)cc1)c1ccccc1Cl	none
O=S(=O)(NC1=NCCCCC1)c1ccc2ccccc2c1	none (no result: Insulin prom up)
Clc1ccccc1CSc1cc2c(nn1)-c1ccccc1CC2	NPY Y1 blocker 23 | NPY-Y1 ant conf inactive | NPY-Y2 antag ct inactive
Cc1cccc(NC(=O)c2cc(-c3ccccn3)nc3ccccc23)c1C	NPY Y1 blocker 39 (no result: INS promoter inh, NPY Y2 blocker) | NPY-Y1 ant conf 25 | NPY-Y2 antag ct 23
CCCCCCCC[n+]1cccc2c3ccccc3ccc21	Insulin prom up inconclusive, NPY Y1 blocker 51 (no result: NPY Y2 blocker) | NPY-Y1 ant conf 43 | NPY-Y2 antag ct 26
Cc1cc(C)cc(NC(=S)/C(=C(\[O-])c2ccc(Cl)cc2Cl)[n+]2ccccc2)c1	none (no result: NPY Y2 blocker)
CCCC(c1nnnn1Cc1cccs1)N1CCN(C2CCCC2)CC1 (configuration not stated)	NPY Y1 blocker 25 (no result: INS promoter inh) | NPY-Y1 ant conf inactive | NPY-Y2 antag ct inactive
Cc1nc(SCc2cccc(Oc3ccccc3)c2)n[nH]1	NPY Y1 blocker 23 | NPY-Y1 ant conf inactive | NPY-Y2 antag ct 34
Cc1cccc(S(=O)(=O)Nc2nc3ccccc3nc2NCc2ccc3c(c2)OCO3)c1	none (no result: INS promoter inh)
CCCCCCCCCC[n+]1cccc2c3ccccc3ccc21	Insulin prom up inconclusive, NPY Y1 blocker 50 (no result: NPY Y2 blocker) | NPY-Y1 ant conf 48 | NPY-Y2 antag ct 37
Cn1cc(SCC(=O)N2CCN(c3ccccc3)CC2)c2ccccc21	none (no result: INS promoter inh)
COc1ccc(CCN(Cc2ccccn2)C(=S)Nc2ccccc2Cl)cc1OC	NPY Y1 blocker 28 (no result: NPY Y2 blocker) | NPY-Y1 ant conf inactive | NPY-Y2 antag ct inactive
CCCCCCn1c2c(c(=N)c3c1CCC3)CCC2	Insulin prom up inconclusive, NPY Y1 blocker 24 | NPY-Y1 ant conf 29 | NPY-Y2 antag ct inactive
CCC1=C(OC(=O)N(CC)CC)N2C(=O)OC(=NCCc3c[nH]c4ccccc34)[C@]2(C)[C@H]2C1=CC[C@H]1C(=O)N(CC(=O)OC)C(=O)[C@H]12	none (no result: INS promoter inh, NPY Y1 blocker, NPY-Y2 PAM-ag, NPY Y2 blocker, NPY-Y1 PAM-ag)
Cc1ccc(-c2cc(C(=O)Nc3cc(C)on3)c3ccccc3n2)c(C)c1	NPY Y1 blocker 35 (no result: INS promoter inh) | NPY-Y1 ant conf 29 | NPY-Y2 antag ct 51
CCOc1ccccc1NC(=O)c1ccccc1-c1nc(-c2ccccc2OC)no1	NPY Y1 blocker 43 | NPY-Y1 ant conf 24 | NPY-Y2 antag ct 23
COc1cccc(OCc2nc3ncc(Br)cc3[nH]2)c1	NPY Y1 blocker 24 (no result: INS promoter inh) | NPY-Y1 ant conf inactive | NPY-Y2 antag ct inactive
CSc1nnc(C)c(=O)n1COC(=O)/C=C/c1ccc2c(c1)OCO2	none (no result: INS promoter inh, NPY Y2 blocker)
COc1cc([N+](=O)[O-])cc2sc(NC(C)=O)nc12	none (no result: INS promoter inh, NPY Y1 blocker, NPY Y2 blocker)
CCOC(=O)c1c(C)n(-c2ccc(C)cc2)c2ccc(OCC(O)CN3CCN(C)CC3)cc12 (configuration not stated)	NPY Y1 blocker 47 (no result: NPY Y2 blocker) | NPY-Y1 ant conf 25 | NPY-Y2 antag ct 47
CCCCCCCn1c2c(c(=N)c3c1CCC3)CCCC2	Insulin prom up inconclusive, NPY Y1 blocker 80 (no result: NPY Y2 blocker) | NPY-Y1 ant conf 57 | NPY-Y2 antag ct 43
C/C=C(/C)C(=O)O[C@@H]1c2c(ccc3ccc(=O)oc23)OC(C)(C)[C@@H]1OC(=O)/C(C)=C\C	NPY Y1 blocker 31 | NPY-Y1 ant conf inactive | NPY-Y2 antag ct inactive
CCNC(=O)Nc1ccc(-n2nc(C)c(C(=O)OCC)c2C)nc1	none (no result: NPY Y2 blocker)
CCCC(c1nnnn1Cc1ccco1)N1CCN(C2CCCC2)CC1 (configuration not stated)	NPY Y1 blocker 22 (no result: INS promoter inh) | NPY-Y1 ant conf inactive | NPY-Y2 antag ct inactive
CCOc1ccc(OCC(=O)Nc2ccc(OC)cc2[N+](=O)[O-])cc1	none (no result: INS promoter inh, NPY Y2 blocker)
CCOc1ccc(-c2nnn(CC(=O)N3CCCC(C)C3)n2)cc1 (configuration not stated)	none (no result: INS promoter inh, NPY Y2 blocker)
Cn1c2ccccc2c2cc(/C=C(\NC(=O)c3ccccc3)C(=O)O)ccc21	none (no result: INS promoter inh, NPY Y1 blocker, NPY Y2 blocker)
CCOC(=O)Cn1nc(-c2ccc(C)cc2)c2ccccc2c1=O	none (no result: Insulin prom up, INS promoter inh, NPY Y2 blocker)
CC(C)CCn1c(Oc2ccccc2Cl)nc2c1c(=O)n(C)c(=O)n2C	NPY Y1 blocker 36 | NPY-Y1 ant conf inactive | NPY-Y2 antag ct inactive
COc1cccc(CC2(CO)CCCN(C(=O)c3cc[n+]([O-])cc3)C2)c1 (configuration not stated)	none (no result: INS promoter inh, NPY Y2 blocker)
O=C(COc1ccc(Cl)cc1)Nc1nnc(C2=COCCO2)o1	NPY Y1 blocker 22 (no result: NPY Y2 blocker) | NPY-Y1 ant conf inactive | NPY-Y2 antag ct inactive
Cc1cc(C)cc(NC(=S)NCCN2CCOCC2)c1	none (no result: Insulin prom up)
CC(C)C(c1nnnn1Cc1ccccc1)N(Cc1ccco1)Cc1cccs1 (configuration not stated)	none (no result: INS promoter inh)
COc1ccc(C2N(c3ccc(Cl)cc3)N=C(C(C)=O)N(C)N2C(C)=O)cc1 (configuration not stated)	NPY Y1 blocker 29 (no result: INS promoter inh, NPY Y2 blocker) | NPY-Y1 ant conf 20 | NPY-Y2 antag ct inactive
COC(=O)c1cnc(NNS(=O)(=O)c2ccc(C(F)(F)F)cc2)nc1C(F)(F)F	none (no result: INS promoter inh, NPY Y1 blocker, NPY Y2 blocker)
Cc1csc(NC(=O)c2cc(-c3ccccc3)nc3ccccc23)n1	NPY Y1 blocker 22 (no result: INS promoter inh) | NPY-Y1 ant conf inactive | NPY-Y2 antag ct inactive
O=C(Nc1ccccc1)/C(=C/c1cccnc1)NC(=O)c1ccco1	none

From PubChem BioAssay
